Measurements published in the EternaBench riboswitch data.

System: MS2 coat protein
Assay: apparent Kd, MS2 coat protein; higher = weaker binding; RNA-MaP array; FMN 200 µM where present
Method in brief: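 Two titrations, one without ligand and one with constant ligand, were run with SNAP-549-labelled MS2 coat protein from 0.7 or 1.5 nM, doubling to 3 µM. The targets were designs transcribed by stalled E. coli RNA polymerase on Illumina sequencing-chip clusters, in 100 mM Tris-HCl pH 7.5, 80 mM KCl, 4 mM MgCl2, BSA, DTT, yeast tRNA and Tween-20. The apparent Kd is the median of filtered per-cluster binding-curve fits, with green signal normalised to red-channel RNA signal and control-cluster median Fmax.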

[1] = designed as: ON switch for flavin mononucleotide, no ligand
[2] = ligand present: flavin mononucleotide, designed as: ON switch for flavin mononucleotide
[3] = designed as: OFF switch for flavin mononucleotide, no ligand
[4] = ligand present: flavin mononucleotide, designed as: OFF switch for flavin mononucleotide

Sequence	apparent Kd [1] [nM]	apparent Kd [2] [nM]	apparent Kd [3] [nM]	apparent Kd [4] [nM]
AUUAUACAUGAGGAUCACCCAUGUAAUUAAUCUAGUAAGAUCUAGGAUAUCAGCUCGAUUAGAGCUGAGAAGGAGAUCACAUGU	52.9	22.2	–	–
UGGUACUAAGGAGGAUAUGGGAAGAUACAUGAGGAUCACCCAUGUUUAAGAAUGCCGAGAGGCAACUAGAAGGCCCUAGUACCU	415	21.9	–	–
UGGAAACAUGAGGAUCACCCAUGUAAAAGGUGGUCAGGAUAUGCGAAAAGAAAAAGAAAAGUAGAAGGGACAAGAA	459	1200	–	–
GAAAGGGCAGGAUAUGCAUGUUGGCAAAAUUCUCAGCAAGAACAUGAGGAUCACCCAUGUAGAAGGGCCAACGG	–	–	42.3	59.9
GUGCCUUGGGAGAAGGUUAUUAGCAAAGCUAUUAAAGGAUAUUCAUACCGGAAACGGACAUGAGGAUCACCCAUGUGGCACAAA	1630	122	–	–
UAUGCACAUGAGGAUCACCCAUGUGAGGAUAUAGGUCGUGUGCGUUCACGCAUCGUACUUAGAAGGCACUGCGG	–	–	46.9	92.5
ACGGAGUCAGGAUAUUUAGAGCGUUGGCAAUGCUAGCGCAUGGAGAAGGGACAUGAGGAUCACCCAUGUUUGGA	–	–	39.9	39.9
AACCCUUGUGUUAGGAUAUGUCACUACCAUAUGCGACAGAAGGAACAUGAGGAUCACCCAUGUGAGUUAGCCAA	–	–	42.8	91.1
AAGUAGGGAGGAUAUACAUAGAUACAGAUUCGUGUAGAACUACAUGAGGAUCACCCAUGUAGAAGGCCCUAAUA	–	–	18.1	41.6
UUAUUACAUGAGGAUCACCCAUGUGAGGAUAUCGAUGUAACUAGCAGCGUGCGGGACUCGAGAAGGCACUUGGA	–	–	61.1	144
UGAGCAAGAGGAUAUACAAGGCGACCGUGAGGUCGAGGUUUACAUGAGGAUCACCCAUGUAGAAGGCUUGUUCU	–	–	17.2	38.9
AGAUCCGCAGGAUAUGUCAAUUUACACAUGAGGAUCACCCAUGUGCCUUGUGUCAGCUUGAUAGAAGGGCGGACUA	–	–	330	575
AUUGAUGUUGAGGAUAUGCUUUUAUUUAUUCUUGCAGAAGGCGAUACAUGAGGAUCACCCAUGUUCAUGGAAGU	–	–	40.5	40.6
AUGCUAGUGUGAGGAUAUUAGGCUACAUGAGGAUCACCCAUGUUGAUCAUGAGGAUCACCCAUGAUAAGAAGGUACAUUAGCAU	–	–	88.1	108
CAAAGGUGAGGAUAUGCAUAACUAUGACGAAAGUCAUAAACACAUGAGGAUCACCCAUGUAGAAGGCGCCACAA	–	–	63.6	47.8
AGUUAAUGCACAUGAGGAUCACCCAUGUCACUUUAUAGAAGACAGGAUAUGCAUGCCAUCAAUGUGCAGAAGGGUCAUCACCGA	81	195	–	–
AGCACGAAAGUGCAACGAUGUAGCAGAAGGACAUGAGGAUCACCCAUGUAAGGUCUAUGACCAAUGUAGGAUAUGCUACAUCGA	–	–	6.62	35
CUUUCGUGAGGAUAUGUGGCUUCGAUCGUGAGAUCGAGGAAACAGAAGGCACAUGAGGAUCACCCAUGUUCCUC	–	–	35.9	421
GUGCAUACGUGAGGAUAUGUAUUAGAUAGUGGUACAGAAGGCAUGUCAGAUGACAUGAGGAUCACCCAUGUUGGCACAAUGCGC	137	30.5	–	–
AAAACAUGAGGAUCACCCAUGUAAAGAACGGUUAAUAAAUGUGAGGAUAUACUAAAAUUUUCGUAGUAGAAGGCACUGGGUACA	22.2	24.8	–	–
UUUGUCGGAGUAGGAUAUCAAAUAGAGGGUGUAUGAGAAGGACUUAGACAUGAGGAUCACCCAUGUGUGGGUCGCCUCGAUCUC	–	–	6.88	10.9
UGUGGUGGUCAGGAUAUAAAUUGCGCCUGACGCUUAGAAGGGACUACAUGAGGAUCACCCAUGUGAGAGCUUCA	–	–	16.4	15.9
ACUUCACAUGAGGAUCACCCAUGUCAGGCCGGACUAGGAUAUUAUCAACCAGAGUAACCAUAAGAAGGAGUAGGAA	64.4	78.4	–	–
AAGACAUGAGGAUCACCCAUGUAAAGACCGGUCAAUCAAUGUGAGGAUAUUCCAUAAUUGAUAGGGAAGAAGGCACUGGGUUGA	106	50.2	–	–

Sequence	apparent Kd [1] [nM]	apparent Kd [2] [nM]	apparent Kd [3] [nM]	apparent Kd [4] [nM]
GUGCACAUUCGAGGAUAUCGGAGAGAGAUCGUUCGAGAAGGCGAUUCAUGAUGUAUUAUCCUGGACAUGAGGAUCACCCAUGUG	105	89.3	–	–
AAGGAUCGAGGAUAUACAUAGAUACAGAUACAUGUAGACGUACAUGAGGAUCACCCAUGUAGAAGGCGAUUAUA	–	–	72.6	220
GUAUGAGCGAUAGGAUAUACUGAGAUUGAAUGGGUAGAAGGAUUUCUUGUGGGAAAGACAUGAGGAUCACCCAUGUCACGGACC	291	148	–	–
GAAUAAUUGAUCCAUUUUUAAAACAUGAGGAUCACCCAUGUGCAGGAUAUCGUGUGAGUUAAAUACGAGAAGGGCAAGAACUGU	–	–	201	214
UGUCGGAAGUAGAAGGGUAUGACAUGAGGAUCACCCAUGUGAUUUGGGUAUACAGGAUAUGCUUAUAUAUAUGAUUAAAUUAUU	–	–	451	248
GCAUGCAUAGCGAUAUGAUCGAGAGAUCAUGUCGCUAAAUUUAGAAGGACAUGAGGAUCACCCAUGUAGGAUAUGGGAGCAUGC	11.7	7.72	–	–
GGUUCCAACACAGGAUAUGCUAUCCUUUGGGUAGCAGAAGGGUGAAACAUGAGGAUCACCCAUGUGGAGCCAGGGCGUGAGCCC	593	63.1	–	–
CAGUUCUGAGGAUAUCCACCCUCCUACAUGAGGAUCACCCAUGUUUCCCUCUGGGCUUUCGGAGAAGGCAGUUAUC	–	–	52.5	43.6
GUUAUACAUGAGGAUCACCCAUGUCAAUGUAGUCGAGGAUAUGGGCAGCUAUGAGGCGUACUAGAAGGCGAUGAGU	156	44.5	–	–
UAUGUUUUUGUGAGGAUAUACUUUGUUUGGUCGUAGUAGAAGGCACAUGAGGAUCACCCAUGUAGAUUUUUGGU	–	–	22.8	40.4
CGACAGUACACAGGAUAUCCUCGACUUUGUCGAGGAGAAGGGUGUAAACAUGAGGAUCACCCAUGUAUACUGUCGAAAUAUAAU	350	38.7	–	–
ACUUAUAGAGGAUAUACAGUUUAUUACAUGAGGAUCACCCAUGUUCUUCAAUGUAUAUAAGUAGAAGGCUAAGGAA	–	–	35	175
GUCGUUUCUGAGGAUAUUAUUUUUUUCGAUUGAUAAGAAGGCAGUACAUGAGGAUCACCCAUGUGGGUUGUCUG	–	–	30	97.3
CUCAUGUCAGGAUAUCGUGCAGCUACCGAAAGGUAGCUGCACGAGAAGGGACAUGAGGAUCACCCAUGUAUGAA	–	–	22.2	18.4
CAGUUUUGAGGAUAUCCAUCCUCCUACAUGAGGAUCACCCAUGUUUCCCUCUGGGUUUUCGGAGAAGGCAGUUAUU	–	–	326	283
UUUACAUGAGGAUCACCCAUGUCUUGAAAGAUUAGUUCUGGUGAGGAUAUACAUGAUAAAGAAUUGUAGAAGGCACUGGGUACA	113	33.1	–	–
CAGCCCUGAGGAUAUCCAUCCUUGUACAUGAGGAUCACCCAUGUUUUCCUCUGGGCUUUCGGAGAAGGCAGGUAUC	–	–	74.4	68.5
UGUCGGAGCAGAGGAUAUUACAUGAGGAUCACCCAUGUAUAAACCAAUAGCUGGAAACAGCAAUGUAAGAAGGCUGCUCCGACA	–	–	5.28	10.1
UAUUAUCACGAAGGAUAUGCUGACAUGAGGAUCACCCAUGUAUGUAUAUUGAUCCAGCGUAUUUAGCAGAAGGUCGUGAGUAAA	–	–	45.9	43
UGGUACAUGGGAGGAUAUGGGUAGAUAACAUGAGGAUCACCCAUGUUAAGAAAUGCCGAAAGGCACUAGAAGGCCCAUGUACCU	637	46.7	–	–
CUGAUGUUAGGAUAUCAGGUCGCGCGCGAAGGCGCGCAGCAUGAGAAGGAACAUGAGGAUCACCCAUGUGACGA	–	–	22.4	60.5
AACGGGUGGGUAGGAUAUGGCUAUGUCUCAUUGCUAGAAGGACCAGCUGCUACAUGAGGAUCACCCAUGUCGUAGUGCAUCCAG	88.2	13	–	–
CGUGCACAUGAGGAUCACCCAUGUCGUCGCGAUCAAGGAUAUGAAAGCAGCGUUAUGUUAUCAGAAGGUGAACCUC	28.1	21.9	–	–
UCUGUCGUUGUGAGGAUAUGCCCAAAUAAAAGCGGGCAGAAGGCACAUGAGGAUCACCCAUGUCCUGCGGUUUU	–	–	21.4	237
